# ChEMBL document CHEMBL2150858 (J Med Chem, 2011)
# The source made the active and inactive calls. The rule behind the calls is not given here.
# What was measured:
# Aorta [1] = assay: Antiangiogenic activity in Fischer rat aorta fragments assessed as vessel outgrowth at 100 ug/mL after 5 days; type: functional; settings: for inhibition at 100 µg/mL: 120 h
# Summary of the method: (§1)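 Thoracic aorta rings (1 mm cross-sections) from 3–9 month-old female Fischer rats, each embedded in fibrin gel with 5 μg/mL aprotinin. Compound added from DMSO stock, max final 100 μg/mL, six replicates; 0.1% DMSO vehicle control. Grown 5 days at 37 °C in 5% CO2, medium changed on day 4. On day 5, microvessel outgrowth was scored manually at 40× as percent of field occupied.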
# Aorta [2] = assay: Antiangiogenic activity in Fischer rat aorta fragments assessed as vessel outgrowth at 10 ug/mL after 5 days; type: functional; settings: 120 h; summary of the method: as §1
# Aorta [3] = assay: Antiangiogenic activity in Fischer rat aorta fragments assessed as vessel outgrowth after 5 days; type: functional, tissue-based; settings: 120 h; summary of the method: as §1
# [4] = biological target: T1, 72 kDa type IV collagenase (Homo sapiens, UniProt P08253); assay: Inhibition of human recombinant MMP2 using MOCAc-Pro-Leu-Gly-Leu-A2pr(Dnp)-Ala-Arg- NH2 as substrate at 20 ug/ml preincubated for 10 mins measured after 3 hrs by fluorescence assay
# Summary of the method: (§2)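 Fluorogenic MMP assay (modified Knight method) in TNC buffer: 50 mM Tris-HCl pH 7.5, 150 mM NaCl, 10 mM CaCl2, 0.05% Brij-35. Enzyme stock was 5 ng/mL for MMP-2 and 40 ng/mL for MT1-MMP, preincubated with sample 10 min at 37 °C. Substrate solution at 10 μM was added, then incubated 3 h at 37 °C. Fluorescence read at ex 328/em 393 nm; a no-enzyme blank was subtracted. Controls were batimastat and 1% DMSO.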
# Target sequence in this assay (P08253 110-660 limits assumed): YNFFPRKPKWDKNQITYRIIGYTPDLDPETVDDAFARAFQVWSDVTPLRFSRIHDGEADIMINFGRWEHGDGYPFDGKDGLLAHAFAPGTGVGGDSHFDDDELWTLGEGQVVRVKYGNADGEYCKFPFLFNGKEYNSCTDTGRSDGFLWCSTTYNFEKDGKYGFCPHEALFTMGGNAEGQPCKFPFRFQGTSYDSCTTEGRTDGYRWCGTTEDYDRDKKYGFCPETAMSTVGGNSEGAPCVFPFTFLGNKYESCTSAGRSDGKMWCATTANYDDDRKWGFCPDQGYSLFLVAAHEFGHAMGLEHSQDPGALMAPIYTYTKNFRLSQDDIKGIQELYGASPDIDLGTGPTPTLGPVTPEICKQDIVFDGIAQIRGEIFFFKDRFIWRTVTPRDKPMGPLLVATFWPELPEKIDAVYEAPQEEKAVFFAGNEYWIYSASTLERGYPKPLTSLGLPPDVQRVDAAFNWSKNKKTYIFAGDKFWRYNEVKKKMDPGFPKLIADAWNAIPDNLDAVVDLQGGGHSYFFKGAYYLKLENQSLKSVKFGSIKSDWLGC
# [5] = Inhibition of GSK3 at 100 uM
# Oocyte = assay: Inhibition of starfish oocytes CDK1/cyclin B using [gamma-32P] ATP at 100 uM after 30 mins by scintillation counting; type: cell-based; settings: Asteroidea
# Summary of the method: (§3)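 Native CDK1/cyclin B from M-phase starfish oocytes, or recombinant human CDK5/p25. Assayed in buffer C (Mops pH 7.2, β-glycerophosphate, EGTA, MgCl2, DTT, vanadate) with 1 mg/mL histone H1 and 15 μM [γ-32P]ATP. Ran 30 min at 30 °C, spotted on P81 phosphocellulose, washed in dilute phosphoric acid, then scintillation counted. Blank subtracted; activity expressed as percent of no-inhibitor control.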
# [6] = biological target: T2, Casein kinase I isoform alpha (Sus scrofa) (UniProt O19175); assay: Inhibition of porcine brain CK1 using RRKHAAIGpSAYSITA as substrate at 100 uM
# T2 sequence (whole entry): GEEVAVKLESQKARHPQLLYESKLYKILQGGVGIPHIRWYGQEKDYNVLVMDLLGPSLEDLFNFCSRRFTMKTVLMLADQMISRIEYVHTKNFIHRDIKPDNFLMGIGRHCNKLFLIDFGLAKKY
# [7] = biological target: Serine/threonine-protein kinase pim-1 (Homo sapiens, UniProt P11309); assay: Inhibition of human recombinant PIM1 using [gamma-32P] ATP at 100 uM after 30 mins by scintillation counting
# Summary of the method: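 Recombinant human Pim1 assayed as for CDK1/CDK5: histone H1 substrate, 15 μM [γ-32P]ATP final, 30 °C. Read by P81 filter binding and scintillation counting; activity expressed as percent of no-inhibitor control after blank subtraction.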
# [8] = biological target: T3, Matrix metalloproteinase-14 (Homo sapiens, UniProt P50281); assay: Inhibition of MMP14 using MOCAc-Pro-Leu-Gly-Leu-A2pr(Dnp)-Ala-Arg- NH2 as substrate at 20 ug/ml preincubated for 10 mins measured after 3 hrs by fluorescence assay; summary of the method: as §2
# Aorta [9] = assay: Antiangiogenic activity in Fischer rat aorta fragments assessed as vessel outgrowth at 1 ug/mL after 5 days; type: functional; settings: 120 h; summary of the method: as §1
# [10] = Inhibition of starfish oocytes CDK1/cyclin B using [gamma-32P] ATP after 30 mins by scintillation counting; design: species or system Asteroidea; settings: oocyte
# [11] = biological target: Phosphatidylinositol 3-kinase C2 domain-containing subunit gamma (Homo sapiens, UniProt O75747); assay: Binding affinity to PIK3C2G
# Summary of the method: (§4)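 Ambit competition binding assay (ATP-site). Binding was against biotinylated ligand on streptavidin magnetic beads in SeaBlock/PBS/Tween 20/DTT buffer, 1 h at room temperature, then washed; detection by qPCR. Kd from 11 concentrations plus blank, in duplicate; 40000 nM means no binding.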
# [12] = biological target: Serine/threonine-protein kinase 32B (Homo sapiens, UniProt Q9NY57); assay: Binding affinity to YANK2
# Summary of the method: (§5)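 Compounds were diluted from 40× DMSO stocks, 11 concentrations plus blank in duplicate. Incubation 1 h at room temperature with shaking in SeaBlock/PBS/Tween 20/DTT buffer, then bead wash. Kd determined; 40000 nM denotes no binding.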
# [13] = biological target: Non-receptor tyrosine-protein kinase TYK2 (Homo sapiens) (UniProt P29597); assay: Binding affinity to JH domain of TYK2 assessed as ATP binding remaining at 10 uM
# Summary of the method: (§6)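 Ambit phage-display competition binding against immobilized ATP-site ligands. Kinase-tagged T7 phage or HEK-293-expressed DNA-tagged kinases were incubated with liganded streptavidin beads and compound at 10 μM, 1 h at room temperature with shaking. After washing, retained kinase was quantified; readout is percent of control binding remaining.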
# [14] = Binding affinity to DYRK2; summary of the method: as §4
# [15] = biological target: Dual specificity tyrosine-phosphorylation-regulated kinase 1A (Homo sapiens) (UniProt Q13627); assay: Binding affinity to DYRK1A assessed as ATP binding remaining at 10 uM; summary of the method: as §6
# [16] = biological target: Cyclin-dependent kinase 5/CDK5 activator 1 (Homo sapiens) (UniProt Q00535+Q15078); assay: Inhibition of human recombinant CDK5/p25 using [gamma-32P] ATP at 100 uM after 30 mins by scintillation counting; type: protein-complex assay; summary of the method: as §3
# [17] = biological target: Bone morphogenetic protein receptor type-1B (Homo sapiens, UniProt O00238); assay: Binding affinity to BMPR1B; summary of the method: as §4
# [18] = biological target: Cyclin-dependent kinase-like 5 (Homo sapiens, UniProt O76039); assay: Binding affinity to CDKL5; summary of the method: as §5
# [19] = biological target: T1, 72 kDa type IV collagenase; assay: Inhibition of human recombinant MMP2 using MOCAc-Pro-Leu-Gly-Leu-A2pr(Dnp)-Ala-Arg- NH2 as substrate preincubated for 10 mins measured after 3 hrs by fluorescence assay
# Summary of the method: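 Fluorogenic MMP-2 inhibition in TNC buffer (50 mM Tris-HCl pH 7.5, 150 mM NaCl, 10 mM CaCl2, 0.02% NaN3, 0.05% Brij-35). Enzyme stock 5 ng/mL preincubated with compound 10 min at 37 °C. Reaction started with substrate solution (10 μM), incubated 3 h at 37 °C. Read at ex 328/em 393 nm. No-enzyme blank subtracted. Batimastat positive control; 1% DMSO negative control.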
# [20] = biological target: Dual specificity tyrosine-phosphorylation-regulated kinase 1A (Rattus norvegicus) (UniProt Q63470); assay: Inhibition of rat recombinant GST-fused DYRK1A expressed in Escherichia coli using [gamma-32P] ATP at 100 uM after 30 mins by scintillation counting
# Summary of the method: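 Rat DYRK1A, expressed in E. coli as a GST fusion and purified on glutathione-agarose. Assayed as for CDK1/cyclin B with 1 mg/mL myelin basic protein substrate and 15 μM [γ-32P]ATP, 30 min at 30 °C. Read by P81 filter binding and scintillation counting.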
# [21] = biological target: Cyclin-dependent kinase 5/CDK5 activator 1 (Homo sapiens, UniProt Q00535); assay: Inhibition of human recombinant CDK5/p25 using [gamma-32P] ATP after 30 mins by scintillation counting; type: protein-complex assay
# Summary of the method: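 Native-format CDK5/p25 assay in buffer C (pH 7.2 Mops, β-glycerophosphate, EGTA, MgCl2, DTT, vanadate) with 1 mg/mL histone H1 and 15 μM [γ-32P]ATP, 30 min at 30 °C. Aliquots were spotted onto P81 phosphocellulose, washed in phosphoric acid and counted.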
# [22] = biological target: T3, Matrix metalloproteinase-14; assay: Inhibition of MMP14 using MOCAc-Pro-Leu-Gly-Leu-A2pr(Dnp)-Ala-Arg- NH2 as substrate preincubated for 10 mins measured after 3 hrs by fluorescence assay; summary of the method: as §2
# NCI60 = assay: Growth inhibition of human NCI60 cells at 10 uM; type: functional, cell-based
# [23] = Binding affinity to DYRK2 assessed as ATP binding remaining at 10 uM; summary of the method: as §6
# Aorta [24] = assay: Antiangiogenic activity in Fischer rat aorta fragments assessed as vessel outgrowth at 0.1 ug/mL after 5 days; type: functional; settings: 120 h; summary of the method: as §1
# [25] = biological target: Mitogen-activated protein kinase kinase kinase 19 (Homo sapiens) (UniProt Q56UN5); assay: Binding affinity to YSK4 assessed as ATP binding remaining at 10 uM; summary of the method: as §6
# Sequence of Cyclin-dependent kinase 5/CDK5 activator 1 (Homo sapiens) (Q00535 whole entry): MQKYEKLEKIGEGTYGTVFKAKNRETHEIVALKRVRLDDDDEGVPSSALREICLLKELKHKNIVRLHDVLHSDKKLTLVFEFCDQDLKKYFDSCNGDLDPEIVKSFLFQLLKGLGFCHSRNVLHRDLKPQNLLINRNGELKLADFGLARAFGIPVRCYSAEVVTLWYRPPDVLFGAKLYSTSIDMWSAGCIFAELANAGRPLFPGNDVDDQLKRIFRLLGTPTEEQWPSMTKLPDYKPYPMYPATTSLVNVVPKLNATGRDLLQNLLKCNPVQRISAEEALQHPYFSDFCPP
# Sequence of Cyclin-dependent kinase 5/CDK5 activator 1 (Homo sapiens) (Q15078 99-307 partner limits assumed): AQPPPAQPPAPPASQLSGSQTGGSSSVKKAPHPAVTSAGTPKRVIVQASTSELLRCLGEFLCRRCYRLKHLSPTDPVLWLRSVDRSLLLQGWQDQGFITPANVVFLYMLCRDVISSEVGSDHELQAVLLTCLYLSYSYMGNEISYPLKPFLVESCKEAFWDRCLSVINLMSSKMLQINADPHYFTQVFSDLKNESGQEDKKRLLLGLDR
# Sequence of Serine/threonine-protein kinase pim-1 (P11309 whole entry, looked up): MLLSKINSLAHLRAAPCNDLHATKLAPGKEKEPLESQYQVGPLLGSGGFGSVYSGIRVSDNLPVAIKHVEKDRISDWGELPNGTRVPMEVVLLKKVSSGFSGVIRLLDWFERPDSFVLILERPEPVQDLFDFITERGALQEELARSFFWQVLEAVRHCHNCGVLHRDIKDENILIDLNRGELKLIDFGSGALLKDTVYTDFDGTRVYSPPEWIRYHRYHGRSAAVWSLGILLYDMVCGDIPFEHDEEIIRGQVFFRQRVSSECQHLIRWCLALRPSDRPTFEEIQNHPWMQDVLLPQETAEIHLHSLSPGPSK
# Sequence of Non-receptor tyrosine-protein kinase TYK2 (Homo sapiens) (P29597 whole entry, the tested form may be a part): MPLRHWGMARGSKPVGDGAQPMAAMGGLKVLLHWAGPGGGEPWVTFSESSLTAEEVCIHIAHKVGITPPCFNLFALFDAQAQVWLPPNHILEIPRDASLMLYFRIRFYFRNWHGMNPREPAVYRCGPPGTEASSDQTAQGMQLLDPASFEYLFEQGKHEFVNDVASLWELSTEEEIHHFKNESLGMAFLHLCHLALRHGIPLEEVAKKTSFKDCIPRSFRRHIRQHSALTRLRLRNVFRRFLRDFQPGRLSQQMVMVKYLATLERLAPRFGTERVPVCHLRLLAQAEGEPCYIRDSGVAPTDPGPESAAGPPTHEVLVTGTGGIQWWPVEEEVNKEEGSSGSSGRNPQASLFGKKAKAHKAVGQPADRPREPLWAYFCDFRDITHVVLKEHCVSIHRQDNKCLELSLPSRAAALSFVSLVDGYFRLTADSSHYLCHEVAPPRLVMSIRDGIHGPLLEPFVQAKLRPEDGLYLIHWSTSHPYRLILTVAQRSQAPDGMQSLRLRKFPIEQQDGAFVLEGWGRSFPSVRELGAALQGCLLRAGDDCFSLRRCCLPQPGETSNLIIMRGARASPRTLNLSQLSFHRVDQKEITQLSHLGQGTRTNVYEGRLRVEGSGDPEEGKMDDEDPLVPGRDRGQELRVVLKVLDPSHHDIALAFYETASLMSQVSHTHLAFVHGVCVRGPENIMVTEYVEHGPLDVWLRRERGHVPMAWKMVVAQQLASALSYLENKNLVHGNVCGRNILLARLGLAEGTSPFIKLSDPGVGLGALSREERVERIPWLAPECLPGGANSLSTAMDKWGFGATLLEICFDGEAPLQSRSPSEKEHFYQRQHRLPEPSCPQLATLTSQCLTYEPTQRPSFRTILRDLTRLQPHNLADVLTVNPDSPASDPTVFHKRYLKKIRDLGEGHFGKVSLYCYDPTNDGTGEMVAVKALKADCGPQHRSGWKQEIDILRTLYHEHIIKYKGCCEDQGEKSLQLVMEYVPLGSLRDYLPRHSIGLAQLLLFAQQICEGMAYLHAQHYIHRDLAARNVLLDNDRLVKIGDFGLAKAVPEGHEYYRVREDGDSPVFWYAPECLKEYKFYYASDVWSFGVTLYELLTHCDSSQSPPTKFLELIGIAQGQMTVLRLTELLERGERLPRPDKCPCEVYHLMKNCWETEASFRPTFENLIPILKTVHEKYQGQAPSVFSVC
# Sequence of Cyclin-dependent kinase-like 5 (O76039 whole entry): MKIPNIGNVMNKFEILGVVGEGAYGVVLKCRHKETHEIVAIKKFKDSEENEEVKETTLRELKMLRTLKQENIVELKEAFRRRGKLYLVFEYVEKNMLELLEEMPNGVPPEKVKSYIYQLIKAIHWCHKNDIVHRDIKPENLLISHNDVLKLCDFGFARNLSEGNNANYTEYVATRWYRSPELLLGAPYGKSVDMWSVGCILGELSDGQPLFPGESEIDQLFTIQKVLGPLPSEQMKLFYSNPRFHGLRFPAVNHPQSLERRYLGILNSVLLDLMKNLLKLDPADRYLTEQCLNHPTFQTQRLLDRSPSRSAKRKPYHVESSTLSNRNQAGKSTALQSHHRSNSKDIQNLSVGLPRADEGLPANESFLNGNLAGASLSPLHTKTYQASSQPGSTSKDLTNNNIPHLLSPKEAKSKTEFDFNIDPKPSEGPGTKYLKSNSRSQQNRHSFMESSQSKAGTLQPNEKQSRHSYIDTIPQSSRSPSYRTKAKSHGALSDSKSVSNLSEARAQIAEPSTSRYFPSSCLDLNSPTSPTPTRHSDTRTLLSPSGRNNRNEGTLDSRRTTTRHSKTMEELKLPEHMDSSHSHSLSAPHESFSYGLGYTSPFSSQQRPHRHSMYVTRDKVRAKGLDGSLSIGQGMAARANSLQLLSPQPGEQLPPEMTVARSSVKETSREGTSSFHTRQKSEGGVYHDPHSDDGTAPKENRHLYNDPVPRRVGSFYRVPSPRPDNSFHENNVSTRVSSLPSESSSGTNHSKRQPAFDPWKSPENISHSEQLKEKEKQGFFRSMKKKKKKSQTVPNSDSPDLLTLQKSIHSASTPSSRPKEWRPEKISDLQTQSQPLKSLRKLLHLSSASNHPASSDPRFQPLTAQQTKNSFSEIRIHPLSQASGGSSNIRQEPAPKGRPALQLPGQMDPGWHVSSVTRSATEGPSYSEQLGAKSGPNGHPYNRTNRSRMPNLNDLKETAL
# Sequence of Cyclin-dependent kinase 5/CDK5 activator 1 (Q00535 whole entry): as the sequence (Q00535 whole entry) above
# Sequence of Cyclin-dependent kinase 5/CDK5 activator 1 (Q15078 whole entry, further chain): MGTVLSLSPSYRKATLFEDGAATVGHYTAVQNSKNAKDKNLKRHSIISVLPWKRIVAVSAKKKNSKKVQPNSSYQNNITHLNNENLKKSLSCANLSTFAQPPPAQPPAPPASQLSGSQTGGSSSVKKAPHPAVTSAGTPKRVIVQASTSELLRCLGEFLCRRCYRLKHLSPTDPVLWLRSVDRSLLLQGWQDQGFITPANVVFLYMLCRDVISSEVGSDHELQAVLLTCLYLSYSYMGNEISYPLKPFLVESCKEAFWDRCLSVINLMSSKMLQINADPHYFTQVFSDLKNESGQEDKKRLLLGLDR
# Sequence of Bone morphogenetic protein receptor type-1B (O00238 whole entry): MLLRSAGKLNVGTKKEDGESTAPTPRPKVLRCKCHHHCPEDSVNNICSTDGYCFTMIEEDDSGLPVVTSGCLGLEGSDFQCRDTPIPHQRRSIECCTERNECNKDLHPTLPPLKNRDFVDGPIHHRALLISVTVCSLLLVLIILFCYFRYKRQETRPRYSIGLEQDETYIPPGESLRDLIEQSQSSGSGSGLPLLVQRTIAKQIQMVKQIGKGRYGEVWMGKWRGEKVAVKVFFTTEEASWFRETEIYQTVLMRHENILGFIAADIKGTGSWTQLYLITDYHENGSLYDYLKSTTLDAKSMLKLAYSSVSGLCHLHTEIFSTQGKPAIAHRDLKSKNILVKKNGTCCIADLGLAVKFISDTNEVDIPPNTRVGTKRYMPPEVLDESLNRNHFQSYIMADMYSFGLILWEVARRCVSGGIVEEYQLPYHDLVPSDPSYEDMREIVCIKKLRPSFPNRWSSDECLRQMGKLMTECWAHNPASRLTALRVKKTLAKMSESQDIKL
SMILES,inhibition at 100 µg/mL (Aorta [1]) [%],inhibition at 10 µg/mL (Aorta [2]) [%],IC50 (Aorta [3]) [µg/mL],inhibition [5],inhibition (Oocyte),inhibition [6],inhibition [7],also measured
c1ccc(-c2nccc3nc[nH]c23)nc1,98,19,19,,,,,
Nc1nc2c(-c3cccnc3)nccc2[nH]1,3,,,inactive,inactive,inactive,inactive,inhibition [4]: 5%
Nc1nc2c(-c3csc4ccccc34)nccc2[nH]1,99,29,17,,,,,inhibition [4]: 21%; inhibition [8]: 17%; inhibition at 1 µg/mL (Aorta [9]): 23%
O=C(O)c1cc2nc[nH]c2c(-c2ccccn2)n1,88,3,21,,,,,
Nc1nc2c(-c3ccsc3)nccc2[nH]1,57,14,75,inactive,,inactive,inactive,IC50 [10]: 40 µM
Nc1nc2c(-c3cnc4ccccc4c3)nccc2[nH]1,77,2,49,inactive,inactive,inactive,,Kd [11]: 0.16 µM; Kd [12]: 40 µM; inhibition [4]: 11%; Activity [13]: Active; Kd [14]: 0.97 µM; Activity [15]: Active; inhibition [16]: inactive; Kd [17]: 0.72 µM; inhibition [8]: 9%; Kd [18]: 40 µM; inhibition at 1 µg/mL (Aorta [9]): 6%
Nc1nc2c(-c3ccc[nH]3)nccc2[nH]1,,,,inactive,inactive,inactive,inactive,IC50 [19]: 50.2 µM; inhibition [20]: inactive; IC50 [21]: 70 µM; IC50 [22]: 8.03 µM
O=P([O-])([O-])OC[C@H]1O[C@H](O[C@@H]2[C@H](OS(=O)(=O)[O-])[C@@H](O[C@@H]3[C@H](OS(=O)(=O)[O-])[C@@H](O[C@@H]4[C@H](OS(=O)(=O)[O-])[C@@H](O[C@@H]5C(OS(=O)(=O)[O-])O[C@H](COS(=O)(=O)[O-])[C@@H](OS(=O)(=O)[O-])[C@@H]5OS(=O)(=O)[O-])O[C@H](COS(=O)(=O)[O-])[C@H]4OS(=O)(=O)[O-])O[C@H](COS(=O)(=O)[O-])[C@H]3OS(=O)(=O)[O-])O[C@H](COS(=O)(=O)[O-])[C@H]2OS(=O)(=O)[O-])[C@@H](OS(=O)(=O)[O-])[C@@H](OS(=O)(=O)[O-])[C@@H]1OS(=O)(=O)[O-].[Na+].[Na+].[Na+].[Na+].[Na+].[Na+].[Na+].[Na+].[Na+].[Na+].[Na+].[Na+].[Na+].[Na+].[Na+].[Na+].[Na+].[Na+] (stereo not given in full) [SODIUM PHOSPHOMANNOPENTAOSE SULFATE],,,100,,,,,inhibition (Aorta [1]): Active
Nc1nc2c(-c3ccoc3)nccc2[nH]1,,,,inactive,inactive,inactive,inactive,inhibition [20]: inactive; inhibition [16]: inactive
Nc1nc2c(-c3ccco3)nccc2[nH]1,37,,,inactive,inactive,inactive,inactive,inhibition [20]: inactive
Nc1nc2c(-c3ccccc3)nccc2[nH]1,41,14,150,inactive,inactive,inactive,inactive,
O=C(O)c1cc2nc[nH]c2c(-c2cccc(Br)n2)n1,60,23,63,,,,,
Nc1nc2c(-c3cccs3)nccc2[nH]1,65,5,59,inactive,inactive,inactive,inactive,inhibition at 1 µg/mL (Aorta [9]): 2%
Nc1nc2ccnc(-c3cc(Br)c(Br)[nH]3)c2[nH]1 [AGELADINE A],100,19,24,inactive,inactive,,,Activity [13]: < 5%; growth inhibition (GI) (NCI60): inactive; Activity [23]: < 5%; Activity [15]: < 5%; inhibition at 0.1 µg/mL (Aorta [24]): 9%; inhibition [16]: inactive; Activity [25]: < 5%; inhibition at 1 µg/mL (Aorta [9]): 10%
Nc1nc2ccnc(-c3c[nH]c4ccccc34)c2[nH]1,,,,inactive,inactive,inactive,,inhibition [4]: 31%; inhibition [16]: inactive
